Calls of active or inactive are those of the source. No cut-off for these calls is given here.
What was measured:
Mus musculus [1] = test: Induction of interferon level in CD-1 mouse serum at 100 mg/kg, po after 18 to 20 hrs by vesicular stomatitis virus plaque reduction assay; type: functional, organism-based; design: dose 100 mg/kg
In short: (§1)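 Dosing was oral or ip in 15-g female CD-1 mice, at least three per dose level, with compound in sterile distilled water as a solution or suspension. Pooled sera were collected 18–20 hr after dosing. Interferon units/ml were quantified by a plaque reduction assay on mouse L cells with vesicular stomatitis virus challenge, run against an NIAID reference mouse interferon standard.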

Mus musculus [2] = test: Toxicity in CD-1 mouse at 300 mg/kg, ip; type: organism-based; design: dose 300 mg/kg, route intraperitoneal; conditions: in vivo
Mus musculus [3] = test: Induction of interferon level in CD-1 mouse serum at 9 mg/kg, ip after 18 to 20 hrs by vesicular stomatitis virus plaque reduction assay; type: functional, organism-based; design: dose 9 mg/kg; in short: as §1
Mus musculus [4] = test: Induction of interferon level in CD-1 mouse serum at 17 mg/kg, ip after 18 to 20 hrs by vesicular stomatitis virus plaque reduction assay; type: functional, organism-based; design: dose 17 mg/kg; in short: as §1
Mus musculus [5] = test: Induction of interferon level in CD-1 mouse serum at 200 mg/kg, po after 18 to 20 hrs by vesicular stomatitis virus plaque reduction assay; type: functional, organism-based; design: dose 200 mg/kg; in short: as §1
Mus musculus [6] = test: Induction of interferon level in CD-1 mouse serum at 50 mg/kg, ip after 18 to 20 hrs by vesicular stomatitis virus plaque reduction assay; type: functional, organism-based; design: dose 50 mg/kg; in short: as §1
Mus musculus [7] = test: Toxicity in CD-1 mouse at 400 mg/kg, po; type: organism-based; design: dose 400 mg/kg, route oral; conditions: in vivo
Mus musculus [8] = test: Induction of interferon level >= 32 units/mL in ip dosed CD-1 mouse serum after 18 to 20 hrs by vesicular stomatitis virus plaque reduction assay; type: functional; conditions: CD-1, Serum, read-out: MED
In short: (§2)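 Female CD-1 mice (15 g; at least three per dose) received compound dissolved or suspended in sterile distilled water, orally or ip. They were bled 18–20 hr later and sera pooled. Interferon was titrated by plaque reduction in mouse L cells challenged with vesicular stomatitis virus, with an NIAID reference mouse interferon standard. MED was the lowest dose giving ≥32 units/ml. Top doses were 400 mg/kg po and 300 mg/kg ip.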

Mus musculus [9] = test: Acute toxicity in CD-1 mouse at 250 mg/kg, ip; type: organism-based; design: dose 250 mg/kg, route intraperitoneal; conditions: in vivo
Mus musculus [10] = test: Induction of interferon level >= 32 units/mL in po dosed CD-1 mouse serum after 18 to 20 hrs by vesicular stomatitis virus plaque reduction assay; type: functional; conditions: CD-1, Serum, read-out: MED; in short: as §2
Mus musculus [11] = test: Acute toxicity in CD-1 mouse at 1600 mg/kg, po; type: organism-based; design: dose 1600 mg/kg, route oral; conditions: in vivo
Mus musculus [12] = species: Mus musculus; test: Acute toxicity in CD-1 mouse; type: organism-based; conditions: in vivo
Mus musculus [13] = test: Induction of interferon level in CD-1 mouse serum at 400 mg/kg, po after 18 to 20 hrs by vesicular stomatitis virus plaque reduction assay; type: functional, organism-based; design: dose 400 mg/kg; in short: as §1

SMILES: CCOC(=O)c1cnc2c(c(C)nn2C)c1NCCCN(C)C
- Activity (Mus musculus [1]): inactive

SMILES: Cc1nn(C)c2nc3ccccc3c(NCCc3ccncc3)c12.Cl
- Activity (Mus musculus [2]): Toxic
- Activity (Mus musculus [3]): inactive
- Activity (Mus musculus [4]): inactive

SMILES: Cc1nn(C)c2nc3ccccc3c(NC3CC3)c12.Cl
- Activity (Mus musculus [2]): Toxic
- Activity (Mus musculus [1]): inactive

SMILES: Cc1nn(C)c2nc3ccccc3c(SCCCN(C)C)c12.Cl
- Activity (Mus musculus [2]): Toxic
- Activity (Mus musculus [5]): inactive
- Activity (Mus musculus [6]): inactive

SMILES: COc1cc2nc3c(c(C)nn3C)c(NCCCN(C)C)c2c(OC)c1OC.Cl
- Activity (Mus musculus [5]): inactive
- Activity (Mus musculus [7]): Toxic

SMILES: Cc1nn(C)c2nc3ccccc3c(NCCCNC34CC5CC(CC(C5)C3)C4)c12.Cl
- Activity (Mus musculus [2]): Toxic
- Activity (Mus musculus [1]): inactive

SMILES: Cc1nn(CCNCCCN(C)C)c2nc3ccccc3c(NCCCN(C)C)c12.Cl
- Activity (Mus musculus [2]): Toxic
- Activity (Mus musculus [3]): inactive

SMILES: Cc1nn(C)c2nc3ccccc3c(NCCCN(C)C)c12.Cl
- minimal effective dose (Mus musculus [8]): 100 mg/kg
- Activity (Mus musculus [9]): Toxic
- minimal effective dose (Mus musculus [10]): 200 mg/kg
- Activity (Mus musculus [11]): Toxic

SMILES: COc1ccc(Cl)c2c(NCCCN(C)C)c3c(C)nn(C)c3nc12.Cl
- Activity (Mus musculus [7]): Toxic
- Activity (Mus musculus [1]): inactive

SMILES: Cc1nn(CCCN(C)C)c2nc3ccccc3c(Cl)c12.Cl
- Activity (Mus musculus [2]): Toxic
- Activity (Mus musculus [4]): inactive

SMILES: Cc1nn(C(C)C)c2nc3ccccc3c(NCCCN(C)C)c12.Cl
- Activity (Mus musculus [2]): Toxic
- Activity (Mus musculus [6]): inactive

SMILES: Cc1nn(C)c2nc3ccccc3c(NCCc3ccccn3)c12.Cl
- Activity (Mus musculus [2]): Toxic
- Activity (Mus musculus [6]): inactive

SMILES: Cc1ccc2c(NCCCN(C)C)c3c(C)nn(C)c3nc2c1.Cl
- minimal effective dose (Mus musculus [8]): 50 mg/kg
- Activity (Mus musculus [12]): Toxic
- minimal effective dose (Mus musculus [10]): 50 mg/kg
- Activity (Mus musculus [13]): inactive

From ChEMBL document CHEMBL3272265, “Interferon inducing activities of derivatives of 1,3-dimethyl-4-(3-dimethylaminopropylamino)-1H-pyrazolo(3,4-b)quinoline and related compounds” (J Med Chem, 1976)
